Source: article PMC4261236 (Journal of Medicinal Chemistry, 2014)

Key:
[1] = Biodistribution in tumor-bearing mice; format: in vivo; settings: mouse, liver, intravenous, 1.85 MBq
[2] = test system: sstr2-transfected HCT116 tumor-bearing female nu/nu mice; experiment: Biodistribution in tumor-bearing mice; format: in vivo; settings: for blood clearance (in words): 1 to 4 h p.i.; for tumor uptake blocked by co-injected Y3-TATE: 4 h p.i., 20 μg Y3-TATE co-injected
[3] = test system: sstr2-transfected HCT116 tumor-bearing mice; experiment: Small animal PET/CT imaging; format: in vivo; settings: 2 h p.i.; for tumor SUV: PET/CT; for tumor SUV, blocked: unlabeled Y3-TATE co-injected to block
[4] = test system: sstr2-transfected HCT116 cells; experiment: Cell internalization assay; format: cell-based, Human; settings: for maximum internalized tracer: after 2 h at 37 °C, 4 nM tracer
Procedure, shortened: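 sstr2-transfected HCT116 cells (Iscove's, 10% FBS, 1 mM Zeocin) in 12-well plates with 64Cu-labelled tracer at 4 nM final (labelled at >98% yield, used without purification). Surface-bound and internalized activity gamma-counted at 15, 30, 60, 120 and 240 min. Nonspecific binding from 1000-fold excess Y3-TATE. Values normalized to added activity and to BCA protein (%ID/mg).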

| Molecule | tissue uptake at 24 h [1] | blood clearance (in words) [2] | liver uptake (in words) ([2]; 1 h p.i.) | tumor uptake blocked by co-injected Y3-TATE [2] | tumor SUV [3] | tumor SUV, blocked [3] | maximum internalized tracer [4] | internalization (in words) ([4]; 37 °C, up to 4 h) | liver uptake (in words) ([2]; 4 and 24 h p.i.) | tumor-to-blood ratio (in words) ([2]; 1, 4 and 24 h p.i.) | tumor uptake (in words) ([2]; 4 and 24 h p.i.) |
| --- | --- | --- | --- | --- | --- | --- | --- | --- | --- | --- | --- |
| C[C@@H](O)[C@H](NC(=O)[C@@H]1CSSC[C@H](NC(=O)[C@@H](Cc2ccccc2)NC(=O)CCCCCn2nnc3c2-c2ccccc2N(C(=O)CCNC(=O)CN2CCCN4CCN(CCCN(CP(=O)(O)O)CC4)CC2)Cc2ccccc2-3)C(=O)N[C@@H](Cc2ccc(O)cc2)C(=O)N[C@H](Cc2c[nH]c3ccccc23)C(=O)N[C@@H](CCCCN)C(=O)N[C@@H]([C@@H](C)O)C(=O)N1)C(=O)O (single isomer, unassigned) [^64Cu-AP-1, ^64Cu-CB-TE1A1P–DBCO–Y3-TATE, metal not drawn] | < 1 %ID/g | significantly slower than the blood clearance of ^64Cu-1A1P | significantly higher than that of ^64Cu-KP-1 and ^64Cu-1A1P | 63% | 4.6 ± 0.8 | 0.47 ± 0.18 | 45 ± 3 %ID/mg |  |  |  |  |
| C[C@@H](O)[C@H](NC(=O)[C@@H]1CSSC[C@H](NC(=O)[C@@H](Cc2ccccc2)NC(=O)CCCCCn2nnc3c2-c2ccccc2N(C(=O)CCNC(=O)CN2CCCN4CCN(CCCN(CP(=O)(O)O)CC4)CC2)Cc2ccccc2-3)C(=O)N[C@@H](Cc2ccc(O)cc2)C(=O)N[C@H](Cc2c[nH]c3ccccc23)C(=O)N[C@@H](CCCCN)C(=O)N[C@@H]([C@@H](C)O)C(=O)N1)C(=O)O (single isomer, unassigned) [^64Cu-AP-2, ^64Cu-CB-TE1A1P–DBCO–Y3-TATE, metal not drawn] |  |  |  |  |  |  | 73 ± 7 %ID/mg |  |  |  |  |
| C[C@@H](O)[C@H](NC(=O)[C@@H]1CSSC[C@H](NC(=O)[C@@H](Cc2ccccc2)NC(=O)CCCCCn2nnc3c2-c2ccccc2N(C(=O)CCNC(=O)CN2CCCN4CCN(CCCN(CP(=O)(O)O)CC4)CC2)Cc2ccccc2-3)C(=O)N[C@@H](Cc2ccc(O)cc2)C(=O)N[C@H](Cc2c[nH]c3ccccc23)C(=O)N[C@@H](CCCCN)C(=O)N[C@@H]([C@@H](C)O)C(=O)N1)C(=O)O (single isomer, unassigned) [^64Cu-AP-3, ^64Cu-CB-TE1A1P–DBCO–Y3-TATE, metal not drawn] |  |  |  |  |  |  |  | slower internalization which was not saturated after 4 h |  |  |  |
| C[C@@H](O)[C@H](NC(=O)[C@@H]1CSSC[C@H](NC(=O)[C@@H](Cc2ccccc2)NC(=O)CCCCCn2nnc3c2-c2ccccc2N(C(=O)CCNC(=O)CCOCCOCCOCCOCCOCCC(=O)NCCCCC(C(=O)O)N2CCCN4CCN(CCCN(CP(=O)(O)O)CC4)CC2)Cc2ccccc2-3)C(=O)N[C@@H](Cc2ccc(O)cc2)C(=O)N[C@H](Cc2c[nH]c3ccccc23)C(=O)N[C@@H](CCCCN)C(=O)N[C@@H]([C@@H](C)O)C(=O)N1)C(=O)O (some centres unmarked) [^64Cu-KP-1, ^64Cu-CB-TE1K1P–PEG4–DBCO–Y3-TATE, metal not drawn] | < 1 %ID/g | significantly slower than the blood clearance of ^64Cu-1A1P |  | 84% | 3.2 ± 0.2 | 0.21 ± 0.06 |  |  | lower uptake in the liver than ^64Cu-AP-1 and ^64Cu-1A1P |  |  |
| ^64Cu-CB-TE1A1P–Y3-TATE [^64Cu-1A1P] |  |  |  | 95% | 2.8 ± 0.4 | 0.19 ± 0.02 |  |  |  | significantly higher than both ^64Cu-AP-1 and ^64Cu-KP-1 at all time points | significantly higher tumor uptake than ^64Cu-KP-1 and ^64Cu-AP-1 |
